Compound activity from PubChem.
An excerpt weighted towards active compounds, which were near 2.9% of everything screened.
CHO-K1 Ca antag = counter-screen for M1 antagonists: effect in parental CHO-K1 cells; AID 602250; ATP-induced calcium, Fluo-8 fluorescence; hit rate 0.6% among 360,000; inhibition, % at 3 µM;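 active means inhibition above a per-plate cutoff, the plate's mean sample inhibition plus 3 SD, cut at about 24% in these data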
M1 ag parental = nonselective activator or artifact in parental CHO-K1 cells; AID 602248; activation, % at 3 µM; hit rate 0.48% among 360,000; Fluo-8 calcium fluorescence; scaled to maximal ATP response, vehicle zero; in the data active means activation above about 15%;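 further: untransfected CHO-K1 host cells lacking M1 receptor as counterscreen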
CHO parental Ca = counter-screen for OX1R antagonists: effect in parental CHO cells; parental CHO-K1, ATP-induced calcium, Fluo-8 fluorescence; AID 463079; inhibition, % at 5.6 µM; hit rate 0.63% among 330,000;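 active means inhibition above that plate's mean sample inhibition plus 3 SD, cut at about 26% in these data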
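test system = CHO parental line | reagent = ATP stimulus | measured by = intracellular calcium via Fluo-8 no-wash fluorescent dye | control set = ATP and no-ATP DMSO wells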
OX1R antag-1 = antagonists of human orexin 1 receptor | CHO/OX1R cells, Fluo-8 calcium fluorescence, orexin A | inhibition, % at 5 µM | hit rate 0.43% among 330,000 | O43613;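 active means inhibition above its plate's threshold, mean inhibition of all tested compounds on the plate plus 3 SD, cut at about 37% in these data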
Target sequence (O43613 whole entry, looked up): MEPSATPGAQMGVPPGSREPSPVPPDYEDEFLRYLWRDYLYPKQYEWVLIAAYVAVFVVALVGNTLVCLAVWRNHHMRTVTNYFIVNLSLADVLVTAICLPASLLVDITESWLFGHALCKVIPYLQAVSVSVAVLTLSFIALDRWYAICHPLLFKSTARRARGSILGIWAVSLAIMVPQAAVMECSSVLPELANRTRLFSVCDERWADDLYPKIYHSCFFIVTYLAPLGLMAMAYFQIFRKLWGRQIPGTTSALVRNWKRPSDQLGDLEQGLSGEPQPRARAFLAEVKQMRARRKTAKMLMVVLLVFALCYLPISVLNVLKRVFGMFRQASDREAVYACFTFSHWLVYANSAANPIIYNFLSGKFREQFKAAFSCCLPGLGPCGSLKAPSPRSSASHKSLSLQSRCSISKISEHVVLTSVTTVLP
OX1R antag-2 = blocks the human orexin 1 receptor | O43613 | inhibition, % at 6.6 µM | OX1R-expressing cells, FRET antagonist read-out | AID 485270 | hit rate 1.8% among 330,000; in the data active means inhibition mostly above about 38%, no sharp cut-off; inactive means mostly below about 40%
M1 PAM parental = M1 PAM counterscreen hit in parental CHO-K1 cells. ATP EC20, Fluo-8 calcium fluorescence; 0% at ATP EC20, 100% at ATP max. hit rate 0.02% among 360,000. activation, % at 3 µM;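 active means activation above the run cutoff, the mean activation of all test compounds plus 3 SD, cut at about 40% in these data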;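 further: peak over basal fluorescence ratio in a 140 s read after ATP addition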
Large screens that a line does not name were inactive.

Cn1cnnc1SCC(=O)Nc1ncc([N+](=O)[O-])s1	OX1R antag-2 35
N#Cc1ccc(-c2ccccc2)nc1SCC(=O)c1cccc(Cl)c1	none
CSc1cccc(NC(=O)/C=C/c2ccc(Cl)cc2)c1	OX1R antag-2 92
COc1ccc(/C=C2\CC/C(=C\c3ccc(OC)c(OC)c3)C2=O)cc1OC	none
Cc1ccc(NC(=O)Nc2cnccn2)cc1	none
CCOC(=O)c1csc(-c2sccc2Br)n1	OX1R antag-2 45
O=c1oc2ccc3ccccc3c2cc1-c1nnc(-c2ccccc2)o1	OX1R antag-2 74
S=c1[nH]nc(-c2cccs2)n1/N=C/c1c(Cl)cccc1Cl	CHO parental Ca 34, OX1R antag-1 51, OX1R antag-2 108
CCCCCCCC/C=C\CCCCCCCC(=O)NCCO	none
COc1ccc(NC(=O)Cn2nnc(C(=O)NCCc3ccccc3)c2N)cc1	M1 ag parental 19
COc1ccc(C(=O)C2CCCN(Cc3c[nH]c4ccccc34)C2)c(OC)c1 (centres undefined)	none
O=C(CSc1nnc(-c2cccs2)n1-c1ccccc1)NCc1ccc2c(c1)OCO2	OX1R antag-2 62.0
O=[N+]([O-])c1ccc(-c2nnc(-c3ccccc3)c(NCCCO)n2)cc1	OX1R antag-2 38.4
CC(C)c1cc(C(=O)Nc2cc(Br)ccc2O)no1	CHO parental Ca 30
Cc1ccc(-n2nc3c(=O)n(CCCC(=O)N4CCC(C(N)=O)CC4)nc(C)c3c2C)cc1	none
O=C(NCCO)c1ccc(Oc2ccc(C(F)(F)F)cc2[N+](=O)[O-])cc1	none
COc1cccc(N2CCN(c3ncnc4c3[nH]c3ccccc34)CC2C)c1 (centres undefined)	CHO parental Ca 89.0, OX1R antag-1 91.1, OX1R antag-2 112.2 (no result: CHO-K1 Ca antag, M1 ag parental, M1 PAM parental)
CCC1Sc2ccc(S(=O)(=O)CCC(=O)Nc3ccc(C(=O)OC)cc3)cc2NC1=O (centres undefined)	CHO parental Ca 100.4
COc1cccc(OCCn2cc(/C=N/NC(=O)c3ccncc3)c3ccccc32)c1	none
COc1ccccc1NC(=O)c1cccnc1	none
O=C(Nc1ccc2c(c1)OCO2)c1cc(-c2ccc(O)cc2)on1	CHO parental Ca 39
Cc1ccc2oc3c(SCc4nc5ccccc5[nH]4)nc(C)nc3c2c1	OX1R antag-2 58
Cc1noc(-c2ccccc2)c1NC(=O)Nc1ccc(Cl)cc1	M1 ag parental 15
CCOC(=O)C1=C(C)NC(C)=C(C(=O)OCC)C1C(=O)OCC(=O)NCc1ccccc1	none
COc1cc(CNCCNC(=O)c2nonc2N)ccc1OCc1ccc(Cl)cc1	M1 ag parental 17
CCOc1ccccc1NC(=S)N1CCN(c2cccc(OC)c2)CC1	M1 ag parental 17
Cc1cc(/C=C2\SC(=S)N(C)C2=O)c(C)n1-c1ccc(O)cc1	none
CNS(=O)(=O)c1cc(S(=O)(=O)NC)c2cccc3c2c1NC3=O	OX1R antag-2 65.7
O=C(NCC1CCN(Cc2cccc(Cl)c2)CC1)Nc1ccc(Cl)cc1	none
C=CCN(C(=O)c1csnn1)C(C(=O)NC1CCCC1)c1ccc(Cl)cc1 (centres undefined)	OX1R antag-2 69.5
CNC(=O)c1ccccc1NC(=O)C1CC(=O)N(C(C)C)C1 (centres undefined)	none
COc1ccc(/C=C(/C(=O)c2cccs2)N2C=CC=CC2=C(C#N)C#N)cc1	none (no result: CHO parental Ca, OX1R antag-1, OX1R antag-2)
CC1CC(C)CN(C(=O)/C=C/c2ccc([N+](=O)[O-])s2)C1 (centres undefined)	none (no result: CHO parental Ca, OX1R antag-1, OX1R antag-2)
CCSc1cc(C)nc2c(-c3ccccc3)cnn12	OX1R antag-2 59
Cc1cc(Nc2ccccc2)nn1C(=O)c1ccc(Br)cc1	CHO-K1 Ca antag 25
CC(CC(=O)N1CCc2ccccc21)S(=O)(=O)c1ccc2c(c1)NC(=O)CO2 (centres undefined)	none
Cc1nc(-c2nnc(SCC(=O)Nc3cc(Cl)cc(Cl)c3)n2C)cs1	none
O=C(Nc1ccccc1F)C1CCCN1S(=O)(=O)c1ccc(Cl)cc1 (centres undefined)	OX1R antag-2 46.2
COC(=O)C1=C(CS(=O)(=O)c2cc(OC)ccc2OC)NC(=O)NC1c1ccc(O)c(OC)c1 (centres undefined)	none
O=C(O)COc1ccccc1/C=N/Nc1ccc(S(=O)(=O)N2CCOCC2)cc1[N+](=O)[O-]	OX1R antag-2 62.9
O=C(CSc1nnc(-c2cccnc2)s1)Nc1ccnc2ccccc12	CHO-K1 Ca antag 25.6
O=C(O)c1ccc([N+](=O)[O-])cc1	none (no result: CHO parental Ca, OX1R antag-1, OX1R antag-2)
CC(C)c1cc(CNC(=O)c2cc(COc3cncc(Cl)c3)on2)on1	M1 ag parental 15.5 (no result: CHO parental Ca, OX1R antag-1, OX1R antag-2)
CC(C)[C@@H](CO)NS(=O)(=O)c1ccc(Br)cc1F	none
COCC1CCCCC1OS(N)(=O)=O (centres undefined)	none
COc1ccc(S(=O)(=O)N2CCC(C(=O)NCCC(=O)NCc3cccnc3)CC2)cc1	none (no result: CHO parental Ca, OX1R antag-1, OX1R antag-2)
NC(=O)c1ccsc1NC(=O)COC(=O)c1ccc([N+](=O)[O-])o1	none
Cc1ccc(-c2noc(CN(C(=O)C(c3ccccc3)c3ccccc3)C(C)C)n2)cc1	CHO parental Ca 52
Cc1ccccc1C(=O)OCC(=O)Nc1cccc(S(=O)(=O)N2CCCCC2)c1	none (no result: CHO parental Ca, OX1R antag-1, OX1R antag-2)
O=C(Nc1ccc2c(c1)OCCO2)C1CCCN1S(=O)(=O)c1cccc2cccnc12 (centres undefined)	none
O=C(/C=C/c1ccc([N+](=O)[O-])s1)N1CCCC1	OX1R antag-2 52
O=[N+]([O-])c1ccc(O)c(-c2cc(C(F)(F)F)nc(-c3ccccc3)n2)c1	CHO parental Ca 74
Cc1cc(C(=O)N/N=C/c2c(C)[nH]c3ccccc23)n[nH]1	none
CN(C)c1ccc(N=Nc2ccccc2C(=O)OCC(=O)N(C)C2CCCCC2)cc1	CHO parental Ca 55
Cc1ccc(NC(=O)NNC(=O)CN2C(=O)COc3ccccc32)cc1	none
Cc1ccc(NC(=S)NNC(=O)c2cccc([N+](=O)[O-])c2)cc1Cl	OX1R antag-2 40
Cc1ccc(Cc2nc3ccccc3[nH]2)cc1	none (no result: CHO parental Ca, OX1R antag-1, OX1R antag-2)
Cc1ccc(-c2csc(N3CCC(NS(=O)(=O)c4ccc5c(c4)OCCO5)CC3)n2)cc1	CHO parental Ca 54.6, OX1R antag-1 51.3
Cc1cccc(-c2noc(CN(C(=O)CCc3ccccc3)C(C)C)n2)c1	CHO parental Ca 42
O=c1[nH]c(/C=C\c2cccc(Cl)c2)nc(O)c1[N+](=O)[O-]	none
CCC(=O)N1CCN(c2ccccc2NC(=O)c2ccc([N+](=O)[O-])o2)CC1	none
CCN(CC)c1ccc2c(c1)CCCN2	OX1R antag-2 85.1 (no result: CHO-K1 Ca antag, M1 ag parental, M1 PAM parental)
